Entries after “also recorded” stand apart in the source; their conditions may differ. Blank lines part the entries; values can stand above or below the compound they belong to.
What was measured:
MDA-MB-231 cells [1] = assay: Western blot of TSP levels, MDA-MB-231; format: cell-based; conditions: 48 h; for p53 levels: mutant p53
Method in brief: (§1)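 Cells in 10 cm dishes were treated 48 h with varying concentrations of test compound (0.5% DMSO final) or DMSO alone. HuH6 and MDA-MB-231 were grown in DMEM/10% FBS; A549 in RPMI 1640. Harvested cells were lysed in RIPA with protease/phosphatase inhibitors, on ice for 60 min. Equal protein (15 μg) was run under reducing conditions and blotted to PVDF. Probes were p53, phospho-p53 S6 and S15, Rb, gankyrin, and cyclophilin.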

MDA-MB-231 cells [2] = assay: Clonogenic assay, MDA-MB-231; format: cell-based; conditions: 48 h treatment then 7 days fresh media
Method in brief: (§2)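 Cells were seeded at 125 cells/mL in 6-well plates and left overnight to attach. Test compound was applied at two concentrations for 48 h at 37 °C, then removed. Fresh medium followed, changed every alternate day, for 7 days. Cells were washed in PBS, fixed in 4% paraformaldehyde and stained with 0.2% crystal violet for 1 h. Colonies of >50 cells were counted, and % growth was calculated relative to control; mean ± SD, n = 3.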

gankyrin [3] = target: T1, gankyrin (Homo sapiens, UniProt O75832); assay: Protein thermal shift; format: binding; conditions: Table S1
T1 sequence (O75832 1-226): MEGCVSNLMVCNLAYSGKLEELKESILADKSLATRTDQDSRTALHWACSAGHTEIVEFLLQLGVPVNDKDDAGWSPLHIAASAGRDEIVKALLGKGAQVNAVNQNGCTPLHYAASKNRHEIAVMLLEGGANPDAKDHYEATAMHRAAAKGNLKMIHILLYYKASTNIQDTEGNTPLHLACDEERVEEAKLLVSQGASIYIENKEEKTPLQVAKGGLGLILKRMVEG

gankyrin [4] = target: T1, gankyrin; assay: Circular dichroism spectra and thermal denaturation; format: binding; conditions: for CD spectra: α-helical (secondary structure) content of gankyrin: 100 nM to 1.5 μM compound, minima at 208 and 222 nm; for thermal denaturation of gankyrin monitored at 217 nm: 1.5 μM compound, 5 – 90 °C; for gankyrin precipitation in CD sample (visual examination): in presence of compound
Method in brief: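 Gankyrin, His6-tagged, was expressed in LB cultures with 1 mM IPTG induction at 25 °C for ~5 h. It was purified by Ni-IMAC, the tag cut with TEV, then dialysed and re-passed over Ni-IMAC. CD was run in 1x PBS, 0.5% DMSO, pH 7.4, in a 1 mm cuvette, with test compound at 100 nM–1.5 μM. Spectra covered 190–260 nm with six accumulations. Thermal melts were read at 217 nm, 5–90 °C, 1 °C/min.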

[5] = target: T2, gankyrin in MDA-MB-231 cells (Homo sapiens, UniProt O75832); assay: Cellular thermal shift assay; format: cell-based; conditions: 2 μM, 48 h
T2 sequence (O75832 1-226): T1 sequence (O75832 1-226)
Method in brief: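 Intact MDA-MB-231 cells were treated 48 h with 2 μM test compound (0.5% DMSO final) or DMSO. Cells were split into aliquots and heated separately at 50, 53, 56, 59, 62 and 65 °C. Lysis was in RIPA on ice for 60 min, then lysates were cleared at 15,000 rpm, 15 min, 4 °C. Equal protein was immunoblotted for gankyrin with actin as reference, and melt curves were built; mean ± SD, n = 3.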

MDA-MB-231 cells [6] = assay: Cell cycle analysis, MDA-MB-231; format: cell-based; conditions: 2 μM, 72 h
Method in brief: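 MDA-MB-231 cells in 10 cm dishes were exposed to 2 μM test compound (0.1% DMSO final) or DMSO alone for 72 h. Harvested cells were normalized, fixed in 70% ethanol at −20 °C overnight, pelleted and stained with a PI kit for 40 min at 37 °C. Analysis was by flow and imaging cytometry; mean ± SD, n = 3.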

HuH6 cells = assay: Western blot of TSP levels, HuH6; format: cell-based, human; conditions: 48 h (Figure S1)
Method in brief: as §1

MDA-MB-231 spheroids = assay: Live-dead cell assay, MDA-MB-231 spheroids; format: cell-based; conditions: day 15, IC50 and half IC50 concentrations
Method in brief: (§3)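 Spheroids from the growth study were stained after day 15 with calcein AM (live) and EthD-III (dead). Incubation was 30 min in the dark at room temperature, followed by fluorescence imaging at 4X. Live and dead signal were quantified; mean ± SD, n = 4.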

A549 cells [7] = assay: Antiproliferative MTT assay, A549; format: cell-based; conditions: for IC50: read-out: A549 IC50, 72 h with drug, MTT assay
MDA-MB-231 cells [8] = assay: Antiproliferative MTT assay, MDA-MB-231; format: cell-based; conditions: for IC50: read-out: MDA-MB-231 IC50, 72 h with drug, MTT assay
gankyrin in A549 cells = target: T3, gankyrin in A549 cells (Homo sapiens, UniProt O75832); assay: Cellular thermal shift assay; format: cell-based; conditions: 0.3 μM, 48 h
T3 sequence (O75832 1-226): T1 sequence (O75832 1-226)

A549 cells [9] = assay: Clonogenic assay, A549; format: cell-based; conditions: 0.15 μM, 48 h treatment then 7 days fresh media
Method in brief: as §2

A549 spheroids = assay: Live-dead cell assay, A549 spheroids; format: cell-based; conditions: day 15, both concentrations
Method in brief: as §3

A549 cells [10] = assay: Western blot of TSP levels, A549; format: cell-based; conditions: 48 h
Method in brief: as §1

A549 cells [11] = assay: Cell cycle analysis, A549; format: cell-based; conditions: 0.3 μM, 72 h

Compound: Methyl p-{4-[3-(p-toluoxy)propyl]-1H-1,2,3-triazol-1-yl}benzoate [Compound 25]
IC50 (A549 cells [7]): > 100 µM
IC50 (MDA-MB-231 cells [8]): > 100 µM

Compound: COC(=O)c1ccc(-n2cc(CCCC(=S)Nc3ccc(C)cc3)nn2)cc1 [Compound 21, Methyl p-{4-[3-(p-tolylcarbamthioyl)propyl]-1H-1,2,3-triazol-1-yl}benzoate]
improvement in antiproliferative activity against A549 as compared to cjoc42 (A549 cells [7]): ~10 fold
improvement in antiproliferative activity against MDA-MB-231 as compared to cjoc42 (MDA-MB-231 cells [8]): 8–10 fold

Compound: COC(=O)c1ccc(-n2cc(CCCOc3ccc(C)cc3)nn2)cc1 [Compound 33, Methyl p-{4-[3-(p-tolyloxy)propyl]-1H-1,2,3-triazol-1-yl}benzoate]
improvement in antiproliferative activity against MDA-MB-231 as compared to cjoc42 (MDA-MB-231 cells [8]): 8–10 fold

Compound: COC(=O)c1ccc(-n2cc(CCCNC(=O)Nc3ccc(C)cc3)nn2)cc1 [Compound 26, Methyl p-(4-{3-[3-(p-tolyl)ureido]propyl}−1H-1,2,3-triazol-1-yl)benzoate]
improvement in antiproliferative activity against MDA-MB-231 as compared to cjoc42 (MDA-MB-231 cells [8]): 8–10 fold

Compound: COC(=O)c1ccc(-n2cc(CCCC(=O)Nc3ccc(C)cc3)nn2)cc1 [Compound 20, Methyl p-{4-[3-(N-p-tolylcarbamoyl)propyl]-1H-1,2,3-triazol-1-yl}benzoate]
improvement in antiproliferative activity against MDA-MB-231 as compared to cjoc42 (MDA-MB-231 cells [8]): 8–10 fold

More lines, main results first:

gankyrin binding by protein thermal shift (gankyrin [3]): effectively bind gankyrin
gankyrin precipitation in CD sample (visual examination) (gankyrin [4]): only showed marginal precipitation
gankyrin thermal stability (CETSA) [5]: significantly decreased
Compound: O=C(CCCn1cc(-c2ccc(C(F)(F)F)cc2)nn1)Nc1ccc(-c2ccccc2)cc1 [Compound 51d, N-4-Biphenylyl4-{4-[p-(trifluoromethyl)phenyl]-1H-1,2,3-triazol-1-yl}butyramide]
Rb levels (MDA-MB-231 cells [1]): increase in Rb levels
gankyrin levels (MDA-MB-231 cells [1]): remained relatively unchanged
p53 levels (MDA-MB-231 cells [1]): relatively unchanged levels of p53
% colony growth (MDA-MB-231 cells [2]; 1.0 μM): 72.4%
CD spectra: α-helical (secondary structure) content of gankyrin (gankyrin [4]): weakening of secondary structure content in gankyrin
thermal denaturation of gankyrin monitored at 217 nm (gankyrin [4]): maintained gankyrin’s expected two-state transition but unfolded at an accelerated rate
cell population in the G2/M phase (MDA-MB-231 cells [6]): decrease in the cell population in the G2/M phase
cell population in the S phase (MDA-MB-231 cells [6]): relatively unchanged
cells in the G0/G1 phase (MDA-MB-231 cells [6]): significant increase in the number of cells in the G0/G1 phase
p53 and Rb levels (HuH6 cells): increased levels of both p53 and Rb
green fluorescence intensity (live cells) (MDA-MB-231 spheroids): significant decrease in green fluorescence intensity (live cells)
red fluorescence intensity (dead cells) (MDA-MB-231 spheroids): significant increase in red fluorescence intensity (dead cells)

IC50 (A549 cells [7]): > 100 µM
IC50 (MDA-MB-231 cells [8]): 82.4 µM
Compound: Methyl p-{4-[3-(p-tolylcarbamthioyl)propyl]-1H-1,2,3-triazol-1-yl}benzoate [Compound 24]

gankyrin binding by protein thermal shift (gankyrin [3]): effectively bind gankyrin
Compound: Cc1ccc(NC(=O)CCCn2cc(-c3ccc(C(F)(F)F)cc3)nn2)cc1 [Compound 51b, N-p-Tolyl4-{4-[p-(trifluoromethyl)phenyl]-1H-1,2,3-triazol-1-yl}butyramide]
Rb levels (MDA-MB-231 cells [1]): increase in Rb levels
gankyrin levels (MDA-MB-231 cells [1]): remained relatively unchanged
p53 levels (MDA-MB-231 cells [1]): relatively unchanged levels of p53
% colony growth (MDA-MB-231 cells [2]; 2.30 μM): 60.3%
CD spectra: α-helical (secondary structure) content of gankyrin (gankyrin [4]): enhancement in the 222 nm spectral minimum; also recorded: signal enhancement
thermal denaturation of gankyrin monitored at 217 nm (gankyrin [4]): complete denaturation across the entire measured temperature range
green fluorescence intensity (live cells) (MDA-MB-231 spheroids): decrease in green intensity (live cells)
red fluorescence intensity (dead cells) (MDA-MB-231 spheroids): increase in red fluorescence intensity (dead cells)

gankyrin binding by protein thermal shift (gankyrin [3]): effectively bind gankyrin
gankyrin precipitation in CD sample (visual examination) (gankyrin [4]): only showed marginal precipitation
Compound: COC(=O)c1ccc(-c2cn(CCCC(=O)Nc3ccc(-c4ccccc4)cc3)nn2)cc1 [Compound 51c, Methyl p-{1-[3-(N-4-biphenylylcarbamoyl)propyl]-1H-1,2,3-triazol-4-yl}benzoate]
gankyrin thermal stability (CETSA) (gankyrin in A549 cells): significant ability to decrease gankyrin thermal stability
% colony growth (A549 cells [9]): 61.9%
green intensity (live cells) (A549 spheroids): dose-dependent decrease in green intensity
red intensity (dead cells) (A549 spheroids): increase in red intensity
CD spectra: α-helical (secondary structure) content of gankyrin (gankyrin [4]): weakening of secondary structure content in gankyrin
thermal denaturation of gankyrin monitored at 217 nm (gankyrin [4]): complete denaturation across the entire measured temperature range
Rb levels (A549 cells [10]): increased Rb levels
gankyrin levels (A549 cells [10]): remained relatively unchanged
p53 levels (A549 cells [10]): relatively unchanged p53 levels
phosphorylated p53 (Ser6) levels (A549 cells [10]): increase the expression levels of phosphorylated p53 (Ser6)
phosphorylated p53 (Ser15) levels (A549 cells [10]): also increased phosphorylated p53 (Ser15) expression levels
cell population in the S and G2/M phases (A549 cells [11]): significantly decreasing the cell population in the S and G2/M phases
cells in the G0/G1 phase (A549 cells [11]): significant increase in the number of cells in the G0/G1 phase

From article PMC9524259 (Journal of medicinal chemistry, 2022)
